Calls of active or inactive are those of the source. No cut-off for these calls is given here.

The first series concerns the target T1, Corticotropin-releasing factor receptor 1 (Homo sapiens, UniProt P34998).
T1 sequence (P34998 whole entry): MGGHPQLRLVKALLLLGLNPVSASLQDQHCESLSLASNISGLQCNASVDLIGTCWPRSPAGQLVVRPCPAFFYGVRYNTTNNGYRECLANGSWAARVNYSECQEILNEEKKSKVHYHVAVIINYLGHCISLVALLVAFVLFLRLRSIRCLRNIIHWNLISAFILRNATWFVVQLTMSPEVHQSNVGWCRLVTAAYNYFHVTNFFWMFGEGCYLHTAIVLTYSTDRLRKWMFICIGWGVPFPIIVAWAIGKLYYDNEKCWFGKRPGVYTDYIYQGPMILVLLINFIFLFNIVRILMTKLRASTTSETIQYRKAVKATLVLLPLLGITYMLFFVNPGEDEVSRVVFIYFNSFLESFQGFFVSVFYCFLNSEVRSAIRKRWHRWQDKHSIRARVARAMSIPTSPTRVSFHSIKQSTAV
In words: Displacement of [125I]Tyr-o-CRF from human CRFR1 expressed in human IMR32 cells. The format is cell-based, IMR-32.
Conditions: not given
The method, boiled down:
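Radioligand displacement of [125I]-Tyr-o-CRF from human CRF1 receptor expressed endogenously on intact IMR-32 human neuroblastoma cells. The protocol follows an earlier report.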
`CCCN(CC1CC1)C(=O)c1c(CC)nc2n1CCC(=O)N2c1c(C)cc(C)cc1C` registered a Ki of more than 5 µM.
Same read-out and setting: the value for `Cc1cc(C)c(N2CCCn3c2nc(C(F)(F)F)c3CN(CCc2ccccc2)CC(F)(F)F)c(C)c1` was 0.038 µM; that for `Cc1cc(C)c(N2CCCn3c2nc(C(F)(F)F)c3CN2CCOCC2)c(C)c1` was 1.51 µM; that for `Cc1cc(C)c(N2C(=O)CCn3c2nc(C)c3C(=O)N2CCN(c3ccccc3F)CC2)c(C)c1` was more than 5 µM.
Same read-out and setting: the value for `C=CCN(CCC)C(=O)c1c(C)nc2n1CCCN2c1c(C)cc(C)cc1C` was more than 5 µM.
On the same count and under the same terms, under `C=CCN(CC=C)C(=O)c1c(C(F)(F)F)nc2n1CCCN2c1c(C)cc(C)cc1C` stands 0.019 µM; under `CCCN(CC1CC1)C(=O)c1c(C)nc2n1CCC(=O)N2c1c(C)cc(C)cc1C`, more than 5 µM; under `Cc1cc(C)c(N2CCCn3c2nc(C(F)(F)F)c3CN(CC2CC2)CC(F)(F)C(F)(F)F)c(C)c1`, 0.014 µM.
Regarding `Cc1cc(C)c(N2CCCn3c2nc(C(F)(F)F)c3CN2CCCCC2)c(C)c1`, the affinity corresponds to a Ki of 0.245 µM.
Still for that read-out and setting: the value for `CCCN(CC1CC1)C(=O)c1c(C)nc2n1CCCN2c1c(C)cc(C)cc1C` was more than 5 µM; that for `Cc1cc(C)c(N2CCCn3c2nc(C(F)(F)F)c3CN2CCCN(C)CC2)c(C)c1` was more than 5 µM; that for `CCCN(CCC)C(=O)c1c(C)nc2n1CCC(=O)N2c1c(C)cc(C)cc1C` was more than 5 µM.
On to `CCCN(CCc1ccccc1)C(=O)c1c(C)nc2n1CCCN2c1c(C)cc(C)cc1C`, for which the affinity, expressed as Ki, was 1.7 µM.
Still for that read-out and setting: the value for `CCCN(CC1CC1)C(=O)c1c(C(F)(F)F)nc2n1CCCN2c1c(C)cc(C)cc1C` was 1.2 µM.
As to `CCCN(CCC)C(=O)c1c(CC)nc2n1CCC(=O)N2c1c(C)cc(C)cc1C`, the Ki is more than 5 µM.
Turning to `CCc1nc2n(c1C(=O)N(CC)Cc1ccccc1)CCC(=O)N2c1c(C)cc(C)cc1C`, the Ki was more than 5 µM.
Same read-out and setting: under `C=CCN(CCC)Cc1c(C(F)(F)F)nc2n1CCCN2c1c(C)cc(C)cc1C` stands 0.048 µM.
With `CCCCN(CC)C(=O)c1c(CC)nc2n1CCC(=O)N2c1c(C)cc(C)cc1C`, the Ki was more than 5 µM.
The molecule `Cc1cc(C)c(N2C(=O)CCn3c2nc(C)c3C(=O)N2CCOCC2)c(C)c1` showed a Ki of more than 5 µM.
Still for that read-out and setting: the value for `Cc1cc(C)c(N2CCCn3c2nc(C(F)(F)F)c3CN(CC2CC2)CC(F)(F)F)c(C)c1` was 0.008 µM; that for `Cc1cc(C)c(N2CCCn3c2nc(C(F)(F)F)c3CN(CC2CCC2)CC(F)(F)F)c(C)c1` was 0.027 µM; that for `C=CCN(CC=C)C(=O)c1c(C)nc2n1CCC(=O)N2c1c(C)cc(C)cc1C` was more than 5 µM.
Molecule `CCCN(Cc1c(C(F)(F)F)nc2n1CCCN2c1c(C)cc(C)cc1C)CC1CCC1` had a Ki of 0.021 µM.
The same measure, in the same setting: under `CCCN(Cc1ccccc1)C(=O)c1c(C)nc2n1CCCN2c1c(C)cc(C)cc1C` stands more than 5 µM; under `Cc1cc(C)c(N2CCCn3c2nc(C(F)(F)F)c3CN2CC=CCC2)c(C)c1`, 0.364 µM.
Take `C=CCN(CC=C)C(=O)c1c(CC)nc2n1CCC(=O)N2c1c(C)cc(C)cc1C`: the Ki was more than 5 µM.
Regarding `CCCN(CC1CC1)C(=O)c1c(CC)nc2n1CCCN2c1c(C)cc(C)cc1C`, the Ki amounted to 2.3 µM.
As to `Cc1cc(C)c(N2CCCn3c2nc(C(F)(F)F)c3CN2CCSCC2)c(C)c1`, the Ki was 0.441 µM.
`CCCN(CCc1ccccc1)Cc1c(C(F)(F)F)nc2n1CCCN2c1c(C)cc(C)cc1C` registered an inhibition constant (Ki) of 0.067 µM.
Same read-out and setting: under `CCCN(Cc1c(C(F)(F)F)nc2n1CCCN2c1c(C)cc(C)cc1C)CC1CC1` stands 0.032 µM; under `Cc1cc(C)c(N2CCCn3c2nc(C)c3C(=O)N(CC2CC2)CC2CC2)c(C)c1`, 3.4 µM; under `CCCN(CCC(F)(F)F)Cc1c(C(F)(F)F)nc2n1CCCN2c1c(C)cc(C)cc1C`, 0.063 µM.
Same read-out and setting: under `CCN(Cc1c(C(F)(F)F)nc2n1CCCN2c1c(C)cc(C)cc1C)CC1CC1` stands 0.031 µM; under `CCCN(CC1CCC1)C(=O)c1c(C)nc2n1CCCN2c1c(C)cc(C)cc1C`, 3.3 µM.

A further series has as its system Mus musculus. Nature of the series: Anxiolytic activity in ip dosed mouse assessed as decrease reduction of stretched attenuated postures by canopy test.
Conditions: not given
The series is classed as functional. The method, boiled down: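 Mouse canopy test for anxiety-like behaviour. Compound was given ip in cremophor/DMSO/water (1:1:8) at several doses. The read-out was the total count of stretched attend postures. The protocol follows an earlier report.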
On to `CCCN(Cc1c(C(F)(F)F)nc2n1CCCN2c1c(C)cc(C)cc1C)CC1CC1`, for which the result was Active.

Test system in another series: not listed separately
Nature of the series: Drug level in mouse brain at 32 mg/kg, ip after 30 mins. The format is ADME, organism-based. More on the design: dose 32 mg/kg, route intraperitoneal. The conditions noted are these: read-out: Drug uptake. In short, it runs like this:
(§1)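 Mice were dosed ip at 32 mg/kg in cremophor/DMSO/water (1:1:8). Brain and plasma were sampled at 30 min and 1 h after dosing. Brain level is given as ng compound per g brain, alongside the brain/plasma concentration ratio.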
In the case of `CCCN(Cc1c(C(F)(F)F)nc2n1CCCN2c1c(C)cc(C)cc1C)CC1CC1`, the concentration at 0.5 h came to 352 ng/g.

Test system in the next series: not listed separately
Nature of the series: Ratio of drug level in mouse brain to plasma at 32 mg/kg, ip after 30 mins. The series is classed as ADME, organism-based. More on the design: dose 32 mg/kg, route intraperitoneal.
Conditions: not given
In short, it runs like this: as §1
For the molecule `CCCN(Cc1c(C(F)(F)F)nc2n1CCCN2c1c(C)cc(C)cc1C)CC1CC1`, the Kp at 0.5 h worked out at 1.2.

Test system in another series: not listed separately
Nature of the series: Drug level in mouse brain at 32 mg/kg, ip after 1 hr. The format is ADME, organism-based. More on the design: dose 32 mg/kg, route intraperitoneal. The conditions noted are these: read-out: Drug uptake. The method, boiled down: as §1
`CCCN(Cc1c(C(F)(F)F)nc2n1CCCN2c1c(C)cc(C)cc1C)CC1CC1`: the concentration at 1 h amounted to 217 ng/g.

Test system in a further series: not listed separately
Nature of the series: Ratio of drug level in mouse brain to plasma at 32 mg/kg, ip after 1 hr. The series is classed as ADME, organism-based. Set-up: dose 32 mg/kg, route intraperitoneal.
Conditions: not given
In short, it runs like this: as §1
`CCCN(Cc1c(C(F)(F)F)nc2n1CCCN2c1c(C)cc(C)cc1C)CC1CC1`: the Kp at 1 h was determined as 1.

(Values after ChEMBL document CHEMBL1155435, “Design, synthesis and evaluation of constrained tetrahydroimidazopyrimidine derivatives as antagonists of corticotropin-releasing factor type 1 receptor (CRF1R)” (Bioorg Med Chem Lett, 2010).)
